Hits are enriched below; roughly 1.5% of the tested compounds scored in any of these assays.
FLuc stim CS: affects firefly luciferase, flagging false hits in luciferase stimulation screens | AID 1027 | ATPlite luciferase biochemical, luminescence, 10 min; 0 = ATP-free wells, 1 = DMSO control | activation factor at 10 µM | 200,000 tested, under 10 active | P08659;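 active = luciferase activation factor, scaled between plate controls, of at least 2 with compound at 10 µM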
Target sequence (P08659 whole entry, looked up): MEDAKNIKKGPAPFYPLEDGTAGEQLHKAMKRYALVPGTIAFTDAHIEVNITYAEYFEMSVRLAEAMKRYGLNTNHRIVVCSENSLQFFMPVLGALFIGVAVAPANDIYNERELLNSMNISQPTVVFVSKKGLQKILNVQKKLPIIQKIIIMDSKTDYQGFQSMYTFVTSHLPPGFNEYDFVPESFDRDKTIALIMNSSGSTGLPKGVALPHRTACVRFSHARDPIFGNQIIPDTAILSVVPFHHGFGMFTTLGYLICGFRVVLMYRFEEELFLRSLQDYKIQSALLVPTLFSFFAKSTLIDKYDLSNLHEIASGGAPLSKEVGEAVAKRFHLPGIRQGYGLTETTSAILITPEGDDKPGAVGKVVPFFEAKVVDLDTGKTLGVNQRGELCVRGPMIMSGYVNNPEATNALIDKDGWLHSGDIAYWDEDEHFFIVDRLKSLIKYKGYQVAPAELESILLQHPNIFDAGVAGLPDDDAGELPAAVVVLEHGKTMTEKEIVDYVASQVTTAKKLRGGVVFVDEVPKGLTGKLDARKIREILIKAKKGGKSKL
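test system = cell-free luciferase reagent | medium = PBS as buffer for the ATP substrate | dosing = test compounds dosed from 2 mM stocks in 100% DMSO | incubation = 10 min at ambient temperature | detection = luminescence measurement of luciferase light output | benchmarks = low control with PBS replacing ATP, high control enzyme plus ATP without compound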
PPC-1+TRAIL kill: kills PPC-1 cancer cells in the presence of TRAIL; PPC-1 cells + TRAIL, ATPLite viability luminescence; cell killing (% activity), % at 4 µM or 5 µM; 220,000 tested, 0.41% active; AID 1443;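 active = cell killing above 50% in the first pass at 4 µM, then a duplicate retest at 5 µM averaging 50% or more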;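 also: plate controls were cells with TRAIL plus DMSO for no effect and medium-only wells lacking cells for full effect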
TRAIL sens C8: sensitizes caspase-8 expressing cells to TRAIL | NB7+C8 cells + TRAIL, ATPlite viability luminescence | inhibition (viability loss, TRAIL sensitization), % at 10 µM | 360,000 tested, 1% active | AID 624354;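 active = compounds causing at least 50% loss of cell viability in the single-dose screen, relative to plate controls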
FLuc inh counter: inhibits firefly luciferase, flagging false hits in luciferase inhibition screens; ATPLite firefly luciferase biochemical luminescence, 10 min; P08659; inhibition, % at 10 µM; AID 1006; 200,000 tested, 1.5% active;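 active = inhibition above about 50% when tested at 10 µM, limit read from the data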
* marks the source's active call; other numbers are inactive results; . = not tested or not shown.

SMILES	FLuc stim CS	PPC-1+TRAIL kill	TRAIL sens C8	FLuc inh counter
CCOC(=O)CC(=O)CSc1nc2ccc(C)cc2cc1C#N	1	14	4	4
O=C1C2C3C=CC(C4CC34)C2C(=O)N1/N=C/c1c[nH]c2ccccc12 (configuration not stated)	0.2	36	39	78*
O=C(CCl)N(c1ccccc1)C1CCCCC1	1	16	95*	1
O=C(Nc1nc2cc3c(cc2s1)OCCO3)c1ccc([N+](=O)[O-])o1	.	.	69*	.
O=C1/C(=C/c2ccco2)CCc2ccccc21	0.4	9	23	61*
CCc1ccc(NC(=O)Nc2cccs2)cc1	0.2	1	54*	85*
CC(C)C(=O)N1CCN(c2ccccc2NC(=O)c2cccc3ccccc23)CC1	.	.	-11	.
CC(C)(C)c1ccc(C(=O)Nc2ccc(C=C(C#N)C#N)cc2)cc1	0.9	50*	53*	5
O=C(COc1ccc([N+](=O)[O-])cc1)Nc1ccccc1C(=O)NC1CC1	.	.	-7	.
Cc1cc(NC2=CC(=O)C(=O)c3ccccc32)no1	.	.	72*	.
CN(c1cccc(Cl)c1)S(=O)(=O)c1cccc(C(=O)NN2CCOCC2)c1	.	.	-6	.
COc1cc2c(cc1OC)C(c1ccccc1)N(C(=O)CCl)CC2 (configuration not stated)	1.1	11	86*	-5
CN1C(=O)/C(=C/c2ccc3c(c2)OCO3)N=C1c1ccccc1	0.4	29	-3	62*
O=C(COc1ccccc1)NC1=NCCS1	0.7	1	-5	31
Cc1ccc(C(=O)Nc2ccc(N3CCCCC3)cc2)cc1	.	.	47	.
O=C(O)c1cccc(COc2ccc3c(c2)CCC3)c1	.	36	63*	.
O=[N+]([O-])c1ccc(S(=O)(=O)Nc2ccc(-c3ccc(N4CCOCC4)nn3)cc2)cc1	.	.	11	.
COc1cccc(C(=O)N(C)Cc2c(C)nn(C3CCS(=O)(=O)C3)c2C)c1 (configuration not stated)	.	.	10	.
Cc1cc(C)c(C)c(S(=O)(=O)N2CCN(c3ccccn3)CC2)c1C	.	.	-27	.
Cc1ccc(/C=N/NC(=O)c2ccc3ccccc3c2)s1	.	.	29	.
NS(=O)(=O)c1ccc2nc(NC(=O)c3ccncc3)sc2c1	0.4	25	24	64*
CCCCOc1ccc(-c2nc(=S)[nH][nH]2)cc1	1	16	61*	-4
CC(C)Cn1c(SCC(=O)O)nnc1-c1cccc(S(=O)(=O)N2CCOCC2)c1	.	.	-8	.
CCOC(=O)C1=C(CC)Nc2ccccc2N=C1NC(=O)Nc1ccc(Cl)c(Cl)c1	1.1	-8	56*	-8
C/C(=N\OC(=O)c1ccccc1F)c1nccs1	0.2	-10	4	85*
SMILES	FLuc stim CS	PPC-1+TRAIL kill	TRAIL sens C8	FLuc inh counter
CCC(=O)Nc1cccc(-c2ccc(N3CCC(C)CC3)nn2)c1	.	.	94*	.
Cc1onc(C(=O)N2CCN(C(c3ccccc3)c3ccccc3)CC2)c1[N+](=O)[O-]	1.1	13	91*	-14
Nc1ccc2oc(-c3ccc4nc[nH]c4c3)nc2c1	0.2	31	57*	83*
O=C(/C=C/c1ccc2c(c1)OCO2)c1ccco1	0.4	22	-5	58*
COC(=O)CCC(=O)N1CCCC(N2CCN(c3ccc(OC)cc3)CC2)C1 (configuration not stated)	.	.	-22	.
CC(C)(C)c1ccc(C(O)CCCN2CCC(C(O)(c3ccccc3)c3ccccc3)CC2)cc1 (configuration not stated)	1	32	60*	-4
COc1ncccc1-c1nnn(-c2ccccc2)n1	0.5	17	22	54*
O=C1C(=Cc2ccc(Cl)cc2)CCc2ccccc21	.	.	81*	.
CC1=NN(C(=O)c2c(Br)c(C)nn2C)C(O)(C(F)(F)F)C1 (configuration not stated)	1	4	1	-2
O=C(CN1C(=O)NC2(CCCCCCC2)C1=O)NC1CCCc2ccccc21 (configuration not stated)	1	27	-18	-2
Cc1c(NC(=O)c2cc3ccccc3o2)cccc1-n1cnnn1	.	.	3	.
COc1ccc2nc(-c3ccccn3)[nH]c2c1	.	.	40	.
O=c1oc(-c2ccco2)nc2sc3c(c12)CCCC3	0.2	-3	21	79*
Cc1cc(C)cc(NC(=O)c2cc(C)n(Cc3cccs3)c2C)c1	.	42	51*	.
CCc1ccc(S(=O)(=O)/N=C2\C=C(Nc3cccc(C(=O)O)c3)C(=O)c3ccccc32)cc1	.	.	17	.
O=c1c(Br)ccc(Br)cc1Br	.	.	93*	.
CCn1c(/N=C/c2c[nH]c3ccccc23)nc2ccccc21	0.4	-21	-6	57*
O=C(Nc1cc([N+](=O)[O-])ccc1F)C1CCN(S(=O)(=O)c2cccs2)CC1	.	.	7	.
Cc1scc(C(=O)N/N=C/c2ccsc2)c1C	0.2	54*	62*	84*
C[C@@H]1CCCCO[C@H](CN(C)S(=O)(=O)c2cccs2)[C@@H](C)CN([C@H](C)CO)C(=O)c2cc(NC(=O)C3CCCCC3)ccc2O1	.	.	-9	.
Cc1cn([C@H]2C[C@H](O)[C@@H](CCC(=O)NCc3ccc(N(C)C)cc3)O2)c(=O)[nH]c1=O	.	.	-9	.
Cc1ccc(C(=O)Nc2ccc3c(c2)OCO3)o1	0.6	28	19	40
CCC(=O)Nc1ccc(C(=O)Nc2cccnc2)cc1	1	38	8	1
COc1ccc(Cc2nnc(N/N=C/c3ccc(O)cc3O)[nH]c2=O)cc1OC	0.8	5	51*	22
O=C(Nc1ccc(Cl)c(S(=O)(=O)N2CCOCC2)c1)c1ccc(OCC2CCCO2)cc1 (configuration not stated)	0.9	11	51*	5
SMILES	FLuc stim CS	PPC-1+TRAIL kill	TRAIL sens C8	FLuc inh counter
CN(C)CCCNC(=O)C[C@H]1C[C@H](C(=O)N2CCCCC2)[C@@]2(CCc3ccccc3)c3[nH]c4ccc(Cl)cc4c3CCN2C1=O	.	.	66*	.
C#CCN1C(=O)S/C(=C/c2cc(C)n(CC)c2C)C1=O	0.7	27	10	26
COc1cc(OC)c(NC2=CC(=O)C(=O)c3ccccc32)cc1Cl	.	.	96*	.
CCCc1cc(=O)[nH]c(SCC(=O)c2c(N)n(C3CC3)c(=O)[nH]c2=O)n1	.	.	85*	.
C/C(CC(=O)Nc1ccccn1)=N\NC(=O)C(=O)Nc1cccc(C)c1	1.1	11	8	-7
CC(C)(C)OC(=O)N/N=C/c1c[nH]c2ccccc12	0.5	-7	17	54*
COc1ccc(/C=C/C(=O)Nc2cccc(S(=O)(=O)NC3=NCCCCC3)c2)cc1	.	25	43	.
CCc1c(C)c2c(C)nn(-c3ccccc3)c2[nH]c1=O	1.1	-6	5	-10
COc1ccc(-c2nnc(-c3ccc(N(C)C)cc3)o2)cc1	0.9	21	2	12
C/C=C/c1ccc(OCCCNC(C)CC)c(OC)c1 (configuration not stated)	1	20	-4	-2
